In ChEMBL document CHEMBL2046422, “Structure-activity relationship of nonacidic quinazolinone inhibitors of human microsomal prostaglandin synthase 1 (mPGES 1)” (J Med Chem, 2012) one finds IC50, Activity and inhibition data, which are given here for seven compounds.

Some results are limits rather than exact numbers.

As a reminder, the IC50 is the concentration that gives 50% inhibition. As a reminder, the inhibition is the percentage by which the read-out fell short of the control.

For one data set, the target named is T1, Prostaglandin E synthase (Homo sapiens, UniProt O14684).
T1 sequence (O14684 whole entry): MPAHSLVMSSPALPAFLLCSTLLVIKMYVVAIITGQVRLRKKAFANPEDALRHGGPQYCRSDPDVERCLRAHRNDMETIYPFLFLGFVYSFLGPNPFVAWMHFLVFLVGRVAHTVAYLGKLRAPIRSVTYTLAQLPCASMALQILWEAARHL
Kind of data set: Inhibition of mPGES-1 derived from IL1beta and TNFalpha stimulated human HeLa cells microsomal fraction using PGH2 as substrate preincubated for 30 mins prior to substrate addition measured after 1 min by LC-MS/MS analysis. Summed up: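 Microsomes were pelleted by ultracentrifugation and resuspended in buffer with 2.5 mM GSH; protein was measured by Bradford. Screening used 1 μM final compound, and IC₅₀ (95% CI) came from increasing concentrations. PGE₂ was read by LC-MS/MS after solid-phase extraction with deuterated standards; n ≥ 3.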

The next data set relates to HeLa. Kind of data set: Cytotoxicity against IL1beta and TNFalpha-stimulated human HeLa cells at 1 to 10 uM after 24 hrs by WST1 assay. It counts as cell-based. Summed up:
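HeLa cells were seeded at 3 × 10³ per well and grown 24 h at 37 °C. They were then stimulated with IL-1β (1 ng/mL) + TNFα (5 ng/mL) while treated with compound at 1, 10 or 100 μM, or DMSO, for 24 h. WST-1 was added for 90–150 min and absorbance read at 450 nm against 620 nm. Viability is percent of DMSO control, SEM, n ≥ 3.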
On the technique in general: Tetrazolium assays rely on reduction of a dye to a coloured formazan, in cell work by metabolically active cells.

Data set [1] has as its target T2, Prostaglandin G/H synthase 2 (Homo sapiens) (UniProt P35354).
T2 sequence (whole entry): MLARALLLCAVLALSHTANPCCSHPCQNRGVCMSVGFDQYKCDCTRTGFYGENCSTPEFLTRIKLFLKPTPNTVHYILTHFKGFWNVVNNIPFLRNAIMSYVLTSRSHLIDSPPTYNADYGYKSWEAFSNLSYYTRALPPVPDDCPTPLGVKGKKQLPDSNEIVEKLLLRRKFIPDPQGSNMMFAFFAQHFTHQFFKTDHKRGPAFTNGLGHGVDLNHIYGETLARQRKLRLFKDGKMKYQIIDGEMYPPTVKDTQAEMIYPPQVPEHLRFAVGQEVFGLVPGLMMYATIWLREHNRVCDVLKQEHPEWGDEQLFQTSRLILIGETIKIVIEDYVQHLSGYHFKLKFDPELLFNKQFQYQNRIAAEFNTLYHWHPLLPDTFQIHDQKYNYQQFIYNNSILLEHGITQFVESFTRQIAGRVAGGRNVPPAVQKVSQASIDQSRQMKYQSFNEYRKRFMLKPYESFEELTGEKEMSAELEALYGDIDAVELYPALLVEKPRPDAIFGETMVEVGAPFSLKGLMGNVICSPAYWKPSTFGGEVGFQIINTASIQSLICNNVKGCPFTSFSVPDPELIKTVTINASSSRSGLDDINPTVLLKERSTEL
Kind of data set: Inhibition of COX2 in LPS-stimulated human whole blood assessed as residual PGE2 level at 100 uM preincubated for 15 mins prior to LPS-stimulation measured after 24 hrs by LC-MS/MS analysis relative to control. The gist of the method:
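Human whole blood received compound in DMSO plus acetylsalicylic acid (10 μg/mL) to block COX-1, 15 min at 37 °C. LPS (10 μg/mL final) in autologous plasma was added to induce COX-2/mPGES-1, and blood was incubated 24 h at 37 °C. Samples were chilled on ice 5 min, and plasma prostaglandins were extracted by solid-phase extraction and quantified by LC-MS/MS. Values are relative to vehicle.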

Data set [2] concerns the target T3, Prostaglandin G/H synthase 1 (Ovis aries) (UniProt P05979).
T3 sequence (whole entry): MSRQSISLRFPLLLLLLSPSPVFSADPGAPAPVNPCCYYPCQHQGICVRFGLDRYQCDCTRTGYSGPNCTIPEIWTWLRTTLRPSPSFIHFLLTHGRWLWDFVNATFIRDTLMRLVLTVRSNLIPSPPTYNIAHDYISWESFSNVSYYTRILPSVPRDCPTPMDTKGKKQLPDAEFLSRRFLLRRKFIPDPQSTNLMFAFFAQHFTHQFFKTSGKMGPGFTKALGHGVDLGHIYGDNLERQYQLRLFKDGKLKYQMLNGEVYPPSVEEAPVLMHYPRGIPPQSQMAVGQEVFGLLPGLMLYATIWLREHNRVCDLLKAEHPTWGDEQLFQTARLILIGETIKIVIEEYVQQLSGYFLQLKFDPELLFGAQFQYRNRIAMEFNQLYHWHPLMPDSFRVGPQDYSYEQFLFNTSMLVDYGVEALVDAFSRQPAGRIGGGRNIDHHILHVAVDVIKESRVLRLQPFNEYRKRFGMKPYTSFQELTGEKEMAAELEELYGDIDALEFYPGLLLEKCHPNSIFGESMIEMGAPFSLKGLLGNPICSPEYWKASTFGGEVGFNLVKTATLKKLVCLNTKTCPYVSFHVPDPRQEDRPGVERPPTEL
In words: Inhibition of ovine COX1-mediated PGE2 synthesis using PGH2 as substrate at 1 uM by LC-MS/MS analysis relative to control. The gist of the method: (§1)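 Direct enzyme test with a COX inhibitor screening kit, run per the kit protocol: COX-1 was ovine, COX-2 human recombinant. […] Prostaglandins were quantified by LC-MS/MS after solid-phase extraction. Mean of n ≥ 3.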

For data set [3], the target named is T4, 5-lipoxygenase/FLAP (Homo sapiens) (UniProt P09917+P20292). Kind of data set: Inhibition of 5-lipoxygenase/FLAP in calcium ionophore-stimulated human whole blood assessed as 5(s)HETE level at 10 uM preincubated for 15 mins prior to calcium ionophore-stimulation measured after 15 mins by LC-MS/MS analysis. The class given is protein-complex assay. The arrangement: scale not given: the % may be the effect or the level left. Summed up: (§2)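 Heparinized human whole blood (500 μL) was preincubated with compound for 15 min at 37 °C. It was then stimulated with 20 μM calcium ionophore A23187 in autologous plasma for 15 min at 37 °C and chilled on ice for 5 min. Plasma was collected by centrifugation at 4 °C. Eicosanoids were recovered by liquid–liquid extraction with deuterated internal standards and quantified by LC-MS/MS (MRM). Levels are relative to vehicle-treated blood.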

The target in data set [4] is T5, Prostaglandin E synthase (Homo sapiens) (UniProt O14684).
T5 sequence (whole entry): T1 sequence (O14684 whole entry)
Kind of data set: Inhibition of mPGES-1 in IL1beta and TNFalpha-stimulated human HeLa cells assessed as PGE2 level at 10 uM after 24 hrs by LC-MS/MS analysis relative to control. It counts as cell-based. The gist of the method:
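HeLa cells (2 × 10⁴) were grown 24 h at 37 °C. The medium was then replaced with IL-1β (1 ng/mL) + TNFα (5 ng/mL), or PBS for unstimulated controls, together with compound at 1, 10 or 100 μM, or DMSO, for 24 h at 37 °C. Supernatant PGE₂ was quantified by LC-MS/MS after solid-phase extraction with deuterated standards. Inhibition is percent of DMSO control corrected for unstimulated background, SEM, n ≥ 3.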

For data set [5], the target named is T2, Prostaglandin G/H synthase 2 (Homo sapiens). In words: Inhibition of human recombinant COX2-mediated PGE2 synthesis using PGH2 as substrate at 1 uM by LC-MS/MS analysis relative to control. The gist of the method: as §1
For data set [6], the target named is T4, 5-lipoxygenase/FLAP (Homo sapiens). In words: Inhibition of 5-lipoxygenase/FLAP in calcium ionophore-stimulated human whole blood assessed as residual LTB4 level at 10 uM preincubated for 15 mins prior to calcium ionophore-stimulation measured after 15 mins by LC-MS/MS analysis. The class given is protein-complex assay. The gist of the method: as §2

`CCCc1nc2ccc(NC(=O)c3ccccc3Cl)cc2c(=O)n1Cc1ccc(-c2ccccc2)cc1`: on Prostaglandin E synthase, the midpoint of inhibition, the IC50, lay at 220 nM. Besides, the Activity result with HeLa was “Non-toxic”; in data set [1] it was 52.1%; in data set [3] it was 74.8%; in data set [6], 71.9%. Also, the inhibition was found to be 8.4% in data set [2], 70% in data set [4] and 5.8% in data set [5].

As for `CCCc1nc2ccc(NC(=O)c3ccccc3Cl)cc2c(=O)n1Cc1ccc(-c2ccc(Cl)cc2)cc1`, the Activity entry in the data set with HeLa was “Non-toxic”; in data set [1], 174%; in data set [3] it was 157%; in data set [6] it was 151%. The results for the inhibition in data set [2] and in data set [5] were 2.6% and below 0%, respectively.

`CCCc1nc2ccc(NC(=O)c3ccccc3Cl)cc2c(=O)n1Cc1ccc(-c2cccc(Cl)c2)cc1` gave an IC50 against Prostaglandin E synthase of 130 nM. Besides, the Activity in data set [1] was found to be 51.2%; in data set [3], 79%; in data set [6], 83%. Moreover, the inhibition in data set [2] was below 0%; in data set [5] it was 6.7%.

Consider `CCCc1nc2ccc(NC(=O)c3ccccc3Cl)cc2c(=O)n1Cc1ccc(-c2cccc(OC)c2)cc1`, for which the IC50 against Prostaglandin E synthase worked out at 210 nM. The Activity result was “Non-toxic” in the data set with HeLa, 50% in data set [1], 67.8% in data set [3] and 70.9% in data set [6]. The inhibition amounted to 20.1% in data set [2], 97% in data set [4] and 2.5% in data set [5].

At Prostaglandin E synthase, `CCCc1nc2ccc(NC(=O)c3c(F)cccc3Cl)cc2c(=O)n1Cc1cccc(Cl)c1` returned an IC50 of 370 nM. Also, the Activity result is “Non-toxic” in the data set on HeLa, 54.7% in data set [1], 92.1% in data set [3] and 94.1% in data set [6]. For the same compound, the inhibition in data set [2] and in data set [5] was below 0% in each case.

On Prostaglandin E synthase, `CCCc1nc2ccc(NC(=O)c3ccccc3Cl)cc2c(=O)n1Cc1cccc(Cl)c1` registered an IC50 of 360 nM. Further, the Activity entry in the data set with HeLa is “Non-toxic”; in data set [1], 37.4%; in data set [3], 92%; in data set [6] it was 93.7%. The inhibition in data set [2] and in data set [5] was below 0% in each case.

Turning to `CCCc1nc2ccc(NC(=O)c3ccccc3C)cc2c(=O)n1Cc1cccc(Cl)c1`, on Prostaglandin E synthase, 260 nM corresponded to half-maximal inhibition (IC50). In addition, the Activity result with HeLa is “Non-toxic”; in data set [1], 53%; in data set [3], 74.4%; in data set [6], 72.7%. The inhibition in data set [2] and in data set [5] was below 0% throughout.
